Assay results from ChEMBL document CHEMBL1127344, “Tridentate ligands containing the SNS donor atom set as a novel backbone for the development of technetium brain-imaging agents” (J Med Chem, 1994).

Experiments:
Mus musculus [1] = species on record: Mus musculus; test: Tested for biodistribution of compound at 5 min in mice heart; format: ADME, organism-based; conditions: in vivo
Outline: (§1)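 Male Swiss albino mice, at least five per group, received HPLC-purified 99mTc complex by tail vein. The complex was reconstituted in 50% methanol (0.1 mL, 2-3 μCi). Mice were killed by cardiectomy under light ether at 1-60 min pi. Organs were weighed and γ-counted against a 1% injected-dose standard to give % dose/organ. Blood and muscle were taken as 7% and 43% of body weight.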

Mus musculus [2] = species on record: Mus musculus; test: Tested for biodistribution of compound at 10 min in mice stomach; format: ADME, organism-based; conditions: in vivo
Outline: (§2)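 Male Swiss albino mice, at least five per group, received 0.1 mL (2-3 μCi) of HPLC-purified 99mTc complex reconstituted in 50% methanol by tail vein. They were killed by cardiectomy under light ether anesthesia at set times (1-60 min pi). Organs were weighed and γ-counted against a 1% injected-dose standard to give % dose/organ. Blood and muscle were taken as 7% and 43% of body weight.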

Mus musculus [3] = species on record: Mus musculus; test: Tested for biodistribution of compound at 10 min in mice brain; format: ADME, organism-based; conditions: in vivo; outline: as §2
Mus musculus [4] = species on record: Mus musculus; test: Tested for biodistribution of compound at 60 min in mice muscle; format: ADME, organism-based, Muscle tissue; conditions: in vivo, 1 h; outline: as §1
Mus musculus [5] = species on record: Mus musculus; test: Tested for biodistribution of compound at 1 min in mice liver; format: ADME, organism-based; conditions: in vivo; outline: as §2
Mus musculus [6] = species on record: Mus musculus; test: Tested for biodistribution of compound at 5 min in mice intestine; format: ADME, organism-based; conditions: in vivo; outline: as §1
Mus musculus [7] = species on record: Mus musculus; test: Tested for biodistribution of compound at 60 min in mice intestine; format: ADME, organism-based; conditions: in vivo, 1 h; outline: as §1
Mus musculus [8] = species on record: Mus musculus; test: Tested for biodistribution of compound at 1 min in mice stomach; format: ADME, organism-based; conditions: in vivo; outline: as §2
Mus musculus [9] = species on record: Mus musculus; test: Tested for biodistribution of compound at 5 min in mice brain; format: ADME, organism-based; conditions: in vivo; outline: as §1
Mus musculus [10] = species on record: Mus musculus; test: Tested for biodistribution of compound at 30 min in mice urine; format: ADME, organism-based; conditions: in vivo, 0.5 h; outline: as §2
Mus musculus [11] = species on record: Mus musculus; test: Tested for biodistribution of compound at 10 min in mice iver; format: ADME, organism-based, Liver; conditions: in vivo; outline: as §2
Mus musculus [12] = species on record: Mus musculus; test: Tested for biodistribution of compound at 60 min in mice stomach; format: ADME, organism-based; conditions: in vivo, 1 h; outline: as §1
Mus musculus [13] = species on record: Mus musculus; test: Tested for biodistribution of compound at 30 min in mice muscle; format: ADME, organism-based, Muscle tissue; conditions: in vivo, 0.5 h; outline: as §2
Mus musculus [14] = species on record: Mus musculus; test: Tested for biodistribution of compound at 5 min in mice stomach; format: ADME, organism-based; conditions: in vivo; outline: as §1
Mus musculus [15] = species on record: Mus musculus; test: Tested for biodistribution of compound at 1 min in mice heart; format: ADME, organism-based; conditions: in vivo; outline: as §2
Mus musculus [16] = species on record: Mus musculus; test: Tested for biodistribution of compound at 30 min in mice heart; format: ADME, organism-based; conditions: in vivo, 0.5 h; outline: as §2
Mus musculus [17] = species on record: Mus musculus; test: Tested for biodistribution of compound at 60 min in mice brain; format: ADME, organism-based; conditions: in vivo, 1 h; outline: as §1
Mus musculus [18] = species on record: Mus musculus; test: Tested for biodistribution of compound at 5 min in mice spleen; format: ADME, organism-based; conditions: in vivo; outline: as §1
Mus musculus [19] = species on record: Mus musculus; test: Tested for biodistribution of compound at 60 min in mice lungs; format: ADME, organism-based, Lung; conditions: in vivo, 1 h; outline: as §1
Mus musculus [20] = species on record: Mus musculus; test: Tested for biodistribution of compound at 60 min in mice iver; format: ADME, organism-based, Liver; conditions: in vivo, 1 h; outline: as §1
Mus musculus [21] = species on record: Mus musculus; test: Tested for biodistribution of compound at 10 min in mice spleen; format: ADME, organism-based; conditions: in vivo; outline: as §2
Mus musculus [22] = species on record: Mus musculus; test: Tested for biodistribution of compound at 60 min in mice urine; format: ADME, organism-based; conditions: in vivo, 1 h; outline: as §1
Mus musculus [23] = species on record: Mus musculus; test: Tested for biodistribution of compound at 1 min in mice intestine; format: ADME, organism-based; conditions: in vivo; outline: as §2
Mus musculus [24] = species on record: Mus musculus; test: Tested for biodistribution of compound at 30 min in mice brain; format: ADME, organism-based; conditions: in vivo, 0.5 h; outline: as §2
Mus musculus [25] = species on record: Mus musculus; test: Tested for biodistribution of compound at 10 min in mice blood; format: ADME, organism-based; conditions: in vivo; outline: as §2
Mus musculus [26] = species on record: Mus musculus; test: Tested for biodistribution of compound at 1 min in mice spleen; format: ADME, organism-based; conditions: in vivo; outline: as §2
Mus musculus [27] = species on record: Mus musculus; test: Tested for biodistribution of compound at 1 min in mice brain; format: ADME, organism-based; conditions: in vivo; outline: as §2
Mus musculus [28] = species on record: Mus musculus; test: Tested for biodistribution of compound at 1 min in mice kidney; format: ADME, organism-based; conditions: in vivo; outline: as §2
Mus musculus [29] = species on record: Mus musculus; test: Tested for biodistribution of compound at 5 min in mice lungs; format: ADME, organism-based, Lung; conditions: in vivo; outline: as §1
Mus musculus [30] = species on record: Mus musculus; test: Tested for biodistribution of compound at 60 min in mice spleen; format: ADME, organism-based; conditions: in vivo, 1 h; outline: as §1
Mus musculus [31] = species on record: Mus musculus; test: Tested for biodistribution of compound at 30 min in mice kidney; format: ADME, organism-based; conditions: in vivo, 0.5 h; outline: as §2
Mus musculus [32] = species on record: Mus musculus; test: Tested for biodistribution of compound at 30 min in mice iver; format: ADME, organism-based, Liver; conditions: in vivo, 0.5 h; outline: as §2
Mus musculus [33] = species on record: Mus musculus; test: Tested for biodistribution of compound at 1 min in mice blood; format: ADME, organism-based; conditions: in vivo; outline: as §2
Mus musculus [34] = species on record: Mus musculus; test: Tested for biodistribution of compound at 30 min in mice intestine; format: ADME, organism-based; conditions: in vivo, 0.5 h; outline: as §2
Mus musculus [35] = species on record: Mus musculus; test: Tested for biodistribution of compound at 5 min in mice kidney; format: ADME, organism-based; conditions: in vivo; outline: as §1
Mus musculus [36] = species on record: Mus musculus; test: Tested for biodistribution of compound at 10 min in mice muscle; format: ADME, organism-based, Muscle tissue; conditions: in vivo; outline: as §2
Mus musculus [37] = species on record: Mus musculus; test: Tested for biodistribution of compound at 30 min in mice spleen; format: ADME, organism-based; conditions: in vivo, 0.5 h; outline: as §2
Mus musculus [38] = species on record: Mus musculus; test: Tested for biodistribution of compound at 1 min in mice muscle; format: ADME, organism-based, Muscle tissue; conditions: in vivo; outline: as §2
Mus musculus [39] = species on record: Mus musculus; test: Tested for biodistribution of compound at 30 min in mice stomach; format: ADME, organism-based; conditions: in vivo, 0.5 h; outline: as §2
Mus musculus [40] = species on record: Mus musculus; test: Tested for biodistribution of compound at 30 min in mice blood; format: ADME, organism-based; conditions: in vivo, 0.5 h; outline: as §2
Mus musculus [41] = species on record: Mus musculus; test: Tested for biodistribution of compound at 10 min in mice kidney; format: ADME, organism-based; conditions: in vivo; outline: as §2
Mus musculus [42] = species on record: Mus musculus; test: Tested for biodistribution of compound at 30 min in mice lungs; format: ADME, organism-based, Lung; conditions: in vivo, 0.5 h; outline: as §2
Mus musculus [43] = species on record: Mus musculus; test: Tested for biodistribution of compound at 5 min in mice muscle; format: ADME, organism-based, Muscle tissue; conditions: in vivo; outline: as §1
Mus musculus [44] = species on record: Mus musculus; test: Tested for biodistribution of compound at 10 min in mice lungs; format: ADME, organism-based, Lung; conditions: in vivo; outline: as §2
Mus musculus [45] = species on record: Mus musculus; test: Tested for biodistribution of compound at 10 min in mice intestine; format: ADME, organism-based; conditions: in vivo; outline: as §2
Mus musculus [46] = species on record: Mus musculus; test: Tested for biodistribution of compound at 60 min in mice kidney; format: ADME, organism-based; conditions: in vivo, 1 h; outline: as §1
Mus musculus [47] = species on record: Mus musculus; test: Tested for biodistribution of compound at 10 min in mice urine; format: ADME, organism-based; conditions: in vivo; outline: as §2
Mus musculus [48] = species on record: Mus musculus; test: Tested for biodistribution of compound at 60 min in mice heart; format: ADME, organism-based; conditions: in vivo, 1 h; outline: as §1
Mus musculus [49] = species on record: Mus musculus; test: Tested for biodistribution of compound at 60 min in mice blood; format: ADME, organism-based; conditions: in vivo, 1 h; outline: as §1
Mus musculus [50] = species on record: Mus musculus; test: Tested for biodistribution of compound at 5 min in mice iver; format: ADME, organism-based, Liver; conditions: in vivo; outline: as §1
Mus musculus [51] = species on record: Mus musculus; test: Tested for biodistribution of compound at 5 min in mice blood; format: ADME, organism-based; conditions: in vivo; outline: as §1
Mus musculus [52] = species on record: Mus musculus; test: Tested for biodistribution of compound at 10 min in mice heart; format: ADME, organism-based; conditions: in vivo; outline: as §2
Mus musculus [53] = species on record: Mus musculus; test: Tested for biodistribution of compound at 1 min in mice lungs; format: ADME, organism-based, Lung; conditions: in vivo; outline: as §2

Dose/organ (Mus musculus [1]): 0.59% | Dose/organ (Mus musculus [2]): 1.02% | Dose/organ (Mus musculus [3]): 1.57% | Dose/organ (Mus musculus [4]): 5.27% | Dose/organ (Mus musculus [5]): 3.58% | Dose/organ (Mus musculus [6]): 9.31% | Dose/organ (Mus musculus [7]): 44.3% | Dose/organ (Mus musculus [8]): 0.35% | Dose/organ (Mus musculus [9]): 2.43% | Dose/organ (Mus musculus [10]): 0.77% | Dose/organ (Mus musculus [11]): 24.79% | Dose/organ (Mus musculus [12]): 1.1% | Dose/organ (Mus musculus [13]): 10.41% | Dose/organ (Mus musculus [14]): 0.73% | Dose/organ (Mus musculus [15]): 4.02% | Dose/organ (Mus musculus [16]): 0.11% | Dose/organ (Mus musculus [17]): 0.15% | Dose/organ (Mus musculus [18]): 0.21% | Dose/organ (Mus musculus [19]): 0.26% | Dose/organ (Mus musculus [20]): 18.03% | Dose/organ (Mus musculus [21]): 0.16% | Dose/organ (Mus musculus [22]): 1.79% | Dose/organ (Mus musculus [23]): 4.14% | Dose/organ (Mus musculus [24]): 0.39% | Dose/organ (Mus musculus [25]): 1.24% | Dose/organ (Mus musculus [26]): 0.06% | Dose/organ (Mus musculus [27]): 3.68% | Dose/organ (Mus musculus [28]): 2.3% | Dose/organ (Mus musculus [29]): 1.52% | Dose/organ (Mus musculus [30]): 0.03% | Dose/organ (Mus musculus [31]): 1.04% | Dose/organ (Mus musculus [32]): 24.36% | Dose/organ (Mus musculus [33]): 5.77% | Dose/organ (Mus musculus [34]): 43.12% | Dose/organ (Mus musculus [35]): 2.45% | Dose/organ (Mus musculus [36]): 20.29% | Dose/organ (Mus musculus [37]): 0.06% | Dose/organ (Mus musculus [38]): 34.39% | Dose/organ (Mus musculus [39]): 0.37% | Dose/organ (Mus musculus [40]): 0.8% | Dose/organ (Mus musculus [41]): 1.76% | Dose/organ (Mus musculus [42]): 0.52% | Dose/organ (Mus musculus [43]): 25.57% | Dose/organ (Mus musculus [44]): 1.05% | Dose/organ (Mus musculus [45]): 15.44% | Dose/organ (Mus musculus [46]): 0.54% | Dose/organ (Mus musculus [47]): 0.27% | Dose/organ (Mus musculus [48]): 0.05% | Dose/organ (Mus musculus [49]): 0.79% | Dose/organ (Mus musculus [50]): 16.97% | Dose/organ (Mus musculus [51]): 1.66% | Dose/organ (Mus musculus [52]): 0.31% | Dose/organ (Mus musculus [53]): 5.25%
Substance: [4-methoxythio)phenolato][N,N-bis(2-mercaptoethyl)-2-(ethylthio)ethylamine] oxotechnetium
